Activity calls are given as the source filed them. The rule behind the calls is not given here.

For one series, the system named is MDA-MB-231. Kind of series: Cytotoxicity against human MDA-MB-231 cells assessed as reduction in cell viability measured after 72 hrs by SRB assay. It counts as functional, cell-based. Particulars: MDA-MB-231, 72 h. A general note: In SRB staining, fixed cells bind dye roughly in proportion to their protein.
The test system of another series is HT-29. As to the kind of experiment: Cytotoxicity against human HT-29 cells assessed as reduction in cell viability measured after 72 hrs by SRB assay. The class given is functional, cell-based. The conditions noted are these: HT-29, 72 h.
Another series has as its system PC-3. Kind of series: Cytotoxicity against human PC3 cells assessed as reduction in cell viability measured after 72 hrs by SRB assay. It counts as functional, cell-based. Particulars: PC-3, 72 h.
The next series concerns DU-145. As to the kind of experiment: Cytotoxicity against human DU145 cells assessed as reduction in cell viability measured after 72 hrs by SRB assay. The class given is functional, cell-based. Particulars: DU-145, 72 h.
Another series concerns HeLa. Kind of series: Cytotoxicity against human HeLa cells assessed as reduction in cell viability measured after 72 hrs by SRB assay. It counts as functional, cell-based.
A short description of series [1]: Toxicity in 24 hrs post fertilized zebrafish embryo assessed as developmental delay at 50 uM measured after 24 hrs by microscopic analysis. Also on record: species or system Danio rerio. Particulars: in vivo. The gist of the method:
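Embryos raised at 28 °C to 24 hpf, then exposed to 50 μM in 1% DMSO in water (vehicle control) for 24 h; larvae examined and photographed by light microscopy for developmental morphology.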

Series [2] concerns the target Sodium/potassium-transporting ATPase (Homo sapiens) (UniProt P05023+P14415+P05026+P50993+P54709+P13637+Q13733+P54710). Kind of series: Inhibition of Na+/K+ ATPase pump in human DU145 cells assessed as increase in intracellular calcium level at 50 uM measured after 5 hrs by Fura-2/AM dye based fluorescence assay. It counts as cell-based. The gist of the method:
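DU-145 cells at 1×10^4 per well treated 5 h (0–50 μM), DMSO/water negative control; medium removed, loaded with 5 μM fura-2 AM then 2.5 mM probenecid; intracellular Ca2+ from emission 510 nm ratio at 340/380 nm excitation; two independent experiments.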

Series [3] in a line: Toxicity in 24 hrs post fertilized zebrafish embryo assessed as malformation of spine curvature at 50 uM measured after 24 hrs by microscopic analysis. Also noted: species or system Danio rerio. Particulars: in vivo. The gist of the method:
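Zebrafish embryos raised in an automated housing system at 28 °C to 24 hpf, then exposed for 24 h to test agent at 50 μM in vehicle (1% DMSO in water). Digoxin and cycloheximide at 50 μM served as positive controls, with an untreated control. Morphology was then inspected and photographed by light microscopy.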

The term IC50 denotes the concentration at which inhibition is half-maximal. Turning to `CC(=O)O[C@H]1C(=O)[C@@]2(C)[C@H]([C@H](OC(=O)c3ccccc3)[C@]3(O)C[C@H](OC(=O)[C@H](O)[C@@H](NC(=O)c4ccccc4)c4ccccc4)C(C)=C1C3(C)C)[C@]1(OC(C)=O)CO[C@@H]1C[C@@H]2O` [PACLITAXEL], the half-maximal inhibitory concentration (IC50) with MDA-MB-231 is 100 nM; in the series with HT-29 it was 2 nM; with PC-3, 170 nM; in the series with DU-145, 4 nM; in the series on HeLa, 5 nM.

On to `C[C@@H]1C[C@@H]([C@H](O)CC2CC(=O)NC(=O)C2)C(=O)[C@@H](C)C1` [CYCLOHEXIMIDE], for which the Activity result in series [1] is “Toxic”.

For the molecule `C[C@H]1O[C@@H](O[C@H]2[C@@H](O)C[C@H](O[C@H]3[C@@H](O)C[C@H](O[C@H]4CC[C@@]5(C)[C@H](CC[C@@H]6[C@@H]5C[C@@H](O)[C@]5(C)[C@@H](C7=CC(=O)OC7)CC[C@]65O)C4)O[C@@H]3C)O[C@@H]2C)C[C@H](O)[C@@H]1O` [DIGOXIN], the inhibition entry in series [2] is “Active”. Also, the Activity result in series [3] is reported as “Toxic”.

These data come from ChEMBL document CHEMBL4334445, “Caspase-Dependent Apoptosis in Prostate Cancer Cells and Zebrafish by Corchorusoside C from Streptocaulon juventas” (J Nat Prod, 2019).
